From PubChem BioAssay
The list is not random: actives were taken first. Their share in the collection is about 2%.
XiGFP reactiv: activators of inactive X chromosome reactivation, primary screen, imaging, XiGFP fibroblasts, GFP high-content imaging, set 2. XiGFP mouse fibroblasts, % GFP-positive cells imaging, 3 d; cells co-treated with 5-aza-dC sensitizer; scaled so ellipticine positive control = 100%. AID 743238, 2013. 360,000 tested, 0.055% active. activation, % at 7.58 µM;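 active = mean normalized replicate activation at least 10% and every replicate at or above 10%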;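 note: 0% = median of on-plate neutral control wells and 100% = ellipticine 6 µM median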
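System: XiGFP fibroblasts, SV40-immortalized. Medium: DMEM plus 5-aza-dC sensitizer. Doses: single point. Timing: 3 d treatment, 15 min room-temperature fixation. Control set: ellipticine 6 µM.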
PglD inh: C. jejuni PglD acetyltransferase inhibitors, primary screen, biochemical, DTNB colorimetric, single point | inhibition, % at 12.5 µM | 360,000 tested, 0.098% active | AID 602405, 2012 | purified PglD enzyme, DTNB colorimetric CoA detection; in the data active = inhibition above about 16%, passing the limit was not always enough
E-sel inducer: E-selectin induction in HUVECs, primary screen, imaging, HUVEC, immunofluorescence imaging, single point | P16581 | normalized: neutral wells 0, TNF-alpha wells 100 | activation, % at 7.58 µM | 260,000 tested, 0.37% active;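 active = mean E-selectin-positive cell signal at least 10% of the positive control, reached in at least 60% of replicates, without over 20% cell loss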
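assay system = HUVEC, human umbilical vein endothelial cells | input = 3,000 HUVEC seeded per well | medium = EGM-2 growth medium on 0.1% gelatin-coated wells | dosing = one compound dose added by pin transfer | signal = immunofluorescence imaging | read-out basis = % PE-positive cells | control set = TNF-alpha, DMSO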
RAD52 inh: RAD52 DNA annealing inhibitors, primary screen, biochemical, FRET, single point, set 2; 360,000 tested, 0.46% active; inhibition, % at 18.7 µM; DNA repair protein RAD52 homolog (Homo sapiens), P43351; recombinant RAD52 DNA annealing, FRET fluorescence;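 active = every replicate showing at least 50% inhibition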
rRNA inh HTS: reduced GFP signal of wild-type E. coli, primary screen, bacterial rRNA inhibitor project, GFP/RFP fluorescence, OD600, single point; E. coli WT GFP vs humanized-ribosome RFP mutants, 24 h; stronger effect = lower value; DMSO median 0, no signal -100; GFP signal change (wild-type ribosome), % (no concentration beside the values); 350,000 tested, 1.6% active; AID 720706, 2013;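 active = significant combined selectivity score with lowered wild-type GFP, culture density cut under 30%, mutant RFP and density less affected; inactive = any of these conditions unmet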
RAD54 branch: inhibitors of human RAD54 branch migration, primary screen, biochemical, fluorescence, single point; DNA repair and recombination protein RAD54-like (Homo sapiens), Q92698; RAD54 Holliday junction branch migration, FAM/BHQ fluorescence; inhibition, % at 10.4 µM; 360,000 tested, 0.14% active; AID 602329, 2012;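 active = mean normalized replicate activity at least 40 and at least half of replicates scoring 40 or more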;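 note: 0% = median of neutral control wells and 100% = median of positive control wells; inhibitors cause a drop in the FAM fluorescence signal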
Target sequence (Q92698 whole entry, looked up): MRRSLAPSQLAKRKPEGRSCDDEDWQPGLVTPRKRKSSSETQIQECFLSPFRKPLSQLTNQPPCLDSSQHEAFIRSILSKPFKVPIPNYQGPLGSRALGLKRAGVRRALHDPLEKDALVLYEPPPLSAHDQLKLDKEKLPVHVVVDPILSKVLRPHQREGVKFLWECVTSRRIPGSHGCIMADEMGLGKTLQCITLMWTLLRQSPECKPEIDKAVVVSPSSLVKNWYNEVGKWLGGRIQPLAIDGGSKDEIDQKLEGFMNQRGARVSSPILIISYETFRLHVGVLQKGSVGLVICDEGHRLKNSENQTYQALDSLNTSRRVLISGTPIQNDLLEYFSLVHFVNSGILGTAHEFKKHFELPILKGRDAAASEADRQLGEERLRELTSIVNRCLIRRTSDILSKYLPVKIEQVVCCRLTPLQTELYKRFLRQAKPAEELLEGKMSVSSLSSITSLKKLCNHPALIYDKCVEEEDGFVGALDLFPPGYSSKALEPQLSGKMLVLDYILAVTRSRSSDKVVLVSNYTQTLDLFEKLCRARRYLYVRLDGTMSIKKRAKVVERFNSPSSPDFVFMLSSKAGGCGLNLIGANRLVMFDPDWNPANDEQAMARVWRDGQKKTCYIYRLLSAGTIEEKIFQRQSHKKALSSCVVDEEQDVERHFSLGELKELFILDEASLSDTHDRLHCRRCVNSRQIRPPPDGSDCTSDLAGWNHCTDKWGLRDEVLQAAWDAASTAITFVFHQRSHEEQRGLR
Numbers without * were called inactive; i = inactive; / = no result shown; ! = repeats disagree.

SMILES | XiGFP reactiv | PglD inh | E-sel inducer | RAD52 inh | rRNA inh HTS | RAD54 branch
CCN(CC)S(=O)(=O)c1cccc(-c2n[nH]c(=S)n2/N=C/c2ccc(OC(F)F)cc2)c1 | 0 | / | / | -8 | -18* | /
O=C1c2ccccc2NC(c2ccc(-c3ccc(F)cc3)o2)N1O (stereo unspecified) | 1 | -2 | 0 | -42 | 5 | 9
C[C@@H]1CN([C@@H](C)CO)C(=O)c2cccc(NC(=O)c3ccc(-c4nccs4)cc3)c2O[C@H]1CN(C)Cc1ccc(Oc2ccccc2)cc1 | -1 | 1 | 71* | -3 | 7 | -28
Cc1nc(N2CCN(c3ccccn3)CC2)c2c(C)c(C(=O)Nc3ccc(F)cc3F)sc2n1 | 0 | -2 | 2 | 0 | 1 | -3
CC1CCC(C(C)C)C(OC(=O)Cn2c(-c3ccccc3)[n+](C)c3ccccc32)C1 (stereo unspecified) | 0 | 2 | -3 | 36 | -51*! | 27
COc1ccccc1CN1C[C@@H]2N[C@H](C1)C2c1ccc(/C=C/c2ccccc2)cc1 (stereo partly specified) | 0 | / | 0 | 68* | -57 | /
C=CCn1c(O)c(C=Nc2ccccc2)sc1=S | 0 | 7 | -2 | -13 | -22* | -5
Cn1ccnc1SCC(=O)c1ccc(Cl)cc1 | 0 | -1 | / | -5 | -32* | 9
CC(C)CC#Cc1ccc2c(c1)O[C@H](CN(C)C(=O)c1ccccc1)[C@H](C)CN([C@@H](C)CO)S2(=O)=O | -1 | 1 | 85* | -4 | -2 | 4
CCOc1ccc(/C=C2\SC(=S)N(CCC(=O)O)C2=O)cc1 | 0 | / | / | -20 | -27* | /
Cc1cccc(S(=O)(=O)N2C[C@@H]3N[C@H](C2)C3c2ccc(-c3cccnc3)cc2)c1 (stereo partly specified) | 0 | / | 0 | -11 | 0 | /
COc1ccc(NC(=O)c2sccc2-n2cccc2)cc1 | 0 | 5 | 6 | -27 | -31* | 4
CCOC(=O)C1=C(C)NC2=C(C(=O)c3ccccc32)C1c1cccc2ccccc12 (stereo unspecified) | 0 | -5 | 7 | -14 | -19* | 4
O=C(/C=C/c1ccc([N+](=O)[O-])cc1)Nc1cccc(S(=O)(=O)NC2=NCCCCC2)c1 | 0 | / | 0 | -13 | -9.4* | /
O=C(/C=C/c1cccc([N+](=O)[O-])c1)NCCSCc1ccc(Cl)cc1 | 0 | / | / | 8 | -20* | /
O=C(Cc1ccncc1)NCC[C@H]1CC[C@@H](NC(=O)Nc2cccc(F)c2)[C@@H](CO)O1 | 0 | 0 | 0 | -34 | 2 | -8
FC(F)Oc1ccc(-n2cc(-c3ccccc3)[n+]3c2CCCCC3)cc1 | 0 | / | 0 | 8 | -28* | /
COc1ccc2c3c(n(C)c2c1)[C@@H](CO)N(CC1CC1)CC31CN(C(C)=O)C1 | 1 | / | 0 | 10 | 3 | /
C[C@@H]1CN([C@@H](C)CO)C(=O)Cc2cc(NC(=O)Nc3ccc(F)cc3)ccc2O[C@H]1CN(C)S(=O)(=O)c1ccc(Cl)cc1 | 0 | -3 | -14 | 18 | -2 | 14
O=S1(=O)N[C@H](Cc2ccccc2)COc2cc(N3CCCCC3)ccc21 | 0 | / | 0 | -89 | -2 | /
c1ccc(-c2csc(NC3=NCCCCC3)n2)cc1 | 0 | / | 0 | -7 | 7 | -3
C[C@H](CO)N1C[C@H](C)[C@H](CN(C)Cc2cccnc2)Oc2cc(-c3cncnc3)ccc2S1(=O)=O | 0 | 0 | 0 | 3 | 0 | -6
COc1ccc(CN(C)C(=O)COC(=O)c2c(-c3ccccc3Cl)noc2C)cc1 | 0 | -3 | / | -35 | -27* | -8
CC(C)NC(=O)N(C)C[C@H]1Oc2ccc(NC(=O)CCN3CCOCC3)cc2C(=O)N([C@H](C)CO)C[C@@H]1C | 0 | 1 | 43* | -13 | 4 | -1
Cc1noc(C)c1S(=O)(=O)Nc1ccc2c(c1)C(=O)N([C@H](C)CO)C[C@@H](C)[C@H](CN(C)C)OCCCC[C@@H](C)O2 | 0 | -2 | 0 | -20 | 3 | 4
SMILES | XiGFP reactiv | PglD inh | E-sel inducer | RAD52 inh | rRNA inh HTS | RAD54 branch
C[C@H](O)C#Cc1cnc2c(c1)C(=O)N([C@@H](C)CO)C[C@@H](C)[C@@H](CN(C)Cc1cccc(C(=O)O)c1)O2 | -1 | -1 | 0 | -12 | 2 | 3
C[C@H](O)C#Cc1ccc([C@H]2[C@@H](CO)N3CCCCN(C(=O)c4ccc5c(c4)OCO5)C[C@@H]23)cc1 | 0 | 3 | 0 | -5 | -3 | -1
Cc1nn(-c2ccccc2)c(N)c1N=Nc1cccnc1 | 0 | / | 0 | -6 | -22* | /
O=C([C@@H]1N[C@@H]2c3ccc(C4=CCCCC4)c(=O)n3C[C@@H]2[C@H]1CO)N1CCC(Cc2ccccc2)CC1 | 0 | 2 | 0 | -11 | -11 | -3
CC1=Nc2cc(C(=O)NCC3CCCO3)ccc2Sc2ccc(Br)cc21 (stereo unspecified) | 0 | -6 | 2 | -18 | -22* | -6
Cc1ccc(SCc2[nH]nc3c2C(c2ccco2)C(C#N)=C(N)O3)cc1 (stereo unspecified) | / | 1 | / | / | / | 10
CCC(=O)N1[C@H](CO)[C@@H](c2ccc(-c3ccccc3)cc2)[C@H]1CNC(=O)COC | 0 | -1 | 0 | / | -1 | -1
COC(=O)C1=C(C)N(Cc2ccccc2)C(=S)NC1c1cccc(OC)c1 (stereo unspecified) | 0 | / | 4 | -12 | -29* | /
C[C@@H]1CN([C@@H](C)CO)C(=O)Cc2cc(NC(=O)NC3CCCCC3)ccc2O[C@H]1CN(C)C(=O)Nc1ccc(F)cc1 | 0 | 1 | 0 | 16 | -2 | 1
CCCNC(=O)Nc1ccc2c(c1)OC[C@@H](C)N(C(C)=O)C[C@H](C)[C@@H](OC)CN(C)C2=O | 0 | 2 | 0 | -5 | -1 | -2
